In PMC3809117 (AIDS (London, England), 2009):

Key:
[1] = test system: HIV LTR in J89 cells; assay: LTR-driven GFP expression in J89 cells by flow cytometry; type: cell-based; conditions: overnight incubation with HDACi
How it was run: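 Latently infected Jurkat line carrying EGFP as a reporter of Tat-driven HIV LTR expression, grown in RPMI 1640 with 10% FBS at 37°C, 5% CO2. Cells were PBS-washed, exposed overnight to inhibitor, then fixed in PBS with 2% paraformaldehyde. Live cells were gated, with two-parameter analysis to separate GFP from background. From 10 000 events, %GFP+ was reported as mean ± SE of three independent experiments.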

[2] = test system: J89 cells; assay: MTT cytotoxicity/proliferation assay in J89 cells; type: cell-based; conditions: 24 h, at concentrations used to induce LTR expression
How it was run: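 Cells were washed in PBS and incubated 24 h across a range of inhibitor concentrations, then assayed with an MTT proliferation kit. Percent proliferating cells was calculated relative to cells in drug-free medium. Run in triplicate.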

[3] = test system: latent HIV in resting CD4+ T cells; type: cell-based, HIV-1; conditions: resting CD4+ T cells of aviremic patients on ART, 24 h exposure, compared to PHA
How it was run: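 Resting CD4+ T cells came from leukapheresis by negative selection, from patients with plasma RNA <50 copies/ml. Cells were plated at 2.5, 0.5 or 0.1 million per well and exposed to drug for 24 h. PHA comparator: 1 µg/ml PHA-L, five-fold irradiated allogeneic PBMCs and 20 U/ml IL-2. Cells were then washed and co-cultured with CD8-depleted PBMC. p24 ELISA was read on days 15 and 19, and IUPM derived by maximum likelihood.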

[4] = test system: HDACs; conditions: HDAC isoforms inhibited; cited from earlier work
[5] = test system: latent HIV in resting CD4+ T cells; conditions: cited from earlier work

SMILES | LTR activation (LTR-driven GFP expression) [1] | cell proliferation (MTT) [2] | induction of virus outgrowth (recovery of replication-competent HIV) [3] | Selectivity [4] | viral outgrowth from resting CD4+ T cells of aviremic HIV-infected individuals on ART [5]
CCC(=O)CCCCC[C@@H]1NC(=O)[C@H]2CCCCN2C(=O)[C@H]([C@@H](C)CC)NC(=O)[C@H](Cc2cn(OC)c3ccccc23)NC1=O [Apicidin, apicidin] | induced LTR activation | slightly antiproliferative | suboptimal | HDAC1, 2, 3 | 
CCCC(CCC)C(=O)O [VPA, valproic acid] | effectively induced LTR expression | did not perturb cell proliferation | effective at inducing virus |  | induce viral outgrowth
O=C(CCCCCCC(=O)Nc1ccccc1)NO [SAHA, suberoylanilide hydroxamic acid] |  |  |  |  | induce viral outgrowth
